RGS4 act – RGS4 potentiators or activators, primary screen, cell-based, HEK293 M3R inducible RGS4, calcium flux. carbachol calcium flux Fluo4; active compounds read low. B-score at 10 µM. 0.92% of 310,000 active;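 active = B-score of the integrated calcium signal more than 4 SD below the library mean, with starting fluorescence not abnormally high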;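 note: negative B-score means reduced calcium response which marks RGS4 activation or potentiation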
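Assay system: HEK293 FlpIn-TREx cells, stable M3R, doxycycline-inducible RGS4 / Probe or stimulus: carbachol, ECmax concentration / Times: overnight RGS4 induction, 30 min dye load 37 °C, 20 min compound RT / Signal: kinetic calcium fluorescence imaging with Fluo4-AM dye, 2 µM / Measure: Agonist-evoked peak-minus-minimum fluorescence over baseline, integrated ratio, B score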
MrgX1 ag – agonists of human MrgX1 receptor, primary screen, HEK293 cells, Fluo-4 calcium flux. B-score at 10 µM. 0.44% of 310,000 active. Fluo-4 calcium fluorescence, agonist mode; active compounds read high;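 active = calcium response B-score plate-corrected fluorescence ratio at least 3 library SD, with starting fluorescence B-score inside 5 SD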
Target sequence (Q96LB2 whole entry, looked up): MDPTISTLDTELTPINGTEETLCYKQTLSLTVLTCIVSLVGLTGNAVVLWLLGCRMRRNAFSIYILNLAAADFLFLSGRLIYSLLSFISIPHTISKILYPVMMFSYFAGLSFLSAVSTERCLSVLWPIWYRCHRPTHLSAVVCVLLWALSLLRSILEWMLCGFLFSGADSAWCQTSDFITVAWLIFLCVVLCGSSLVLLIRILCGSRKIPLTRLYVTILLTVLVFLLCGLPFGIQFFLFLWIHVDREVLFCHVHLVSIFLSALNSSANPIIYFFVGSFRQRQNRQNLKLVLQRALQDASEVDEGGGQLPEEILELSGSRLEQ
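Material: MrgX1-expressing HEK293 cells / Dosing: compound as first of three additions / Incubation: overnight seeding, then 1 h dark dye loading / Signal: Fluo-4 NW calcium fluorescence / Evaluation: B-scored fluorescence response ratio / Benchmarks: positive and negative control wells on each plate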
RGS4 inh – RGS4 inhibitors, primary screen, cell-based, HEK293 M3R inducible RGS4, calcium flux; AID 463165, 2010; Regulator of G-protein signaling 4 (Homo sapiens), P49798; 0.45% of 310,000 active; Fluo-4 calcium flux; active compounds read high; triggered by carbachol at its EC20; B-score at 10 µM;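 active = B-score, a plate-corrected calcium signal, over three deviations above library mean, with baseline fluorescence within five deviations of library mean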;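 note: RGS4 expression induced by doxycycline in cells with stable M3 receptor; B-score is computed from the integrated fluorescence ratio over baseline after carbachol; higher B-score means a larger calcium signal and so more RGS4 inhibition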
MrgX1 PAM – positive allosteric modulators of MrgX1, primary screen, HEK293 cells, Fluo-4 calcium flux; FDSS; active compounds read high; Mas-related G-protein coupled receptor member X1 (Homo sapiens), Q96LB2; 0.63% of 310,000 active; B-score at 10 µM;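 active = plate-corrected calcium response at least 3 library SD above typical, normal starting fluorescence, not activating the receptor alone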;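 note: compound read alongside a low EC10 to EC30 dose of BAM8-22 agonist; peak minus trough fluorescence over baseline measured at the second addition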
MrgX1 antag – antagonists of human MrgX1 receptor, primary screen, HEK293 cells, Fluo-4 calcium flux | Mas-related G-protein coupled receptor member X1 (Homo sapiens), Q96LB2 | BAM8-22 antagonism; active compounds read low | B-score at 10 µM | 1.3% of 310,000 active | AID 588676, 2011;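 active = calcium-response B-score plate-corrected more than 3 library SD below zero, starting fluorescence within 5 deviations, no agonist response on first addition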;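 note: peak minus trough fluorescence over baseline after final BAM8-22 challenge near maximal dose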
Large screens that a line does not name were inactive. Shown are actives, neighbours in structure and some others; about 3.5% of the full set was active somewhere.

CCc1ccc(NC(=O)Cn2nc(C)n3cccc3c2=O)cc1	none
Cc1cccc(N=C2C(=O)Nc3c(Cl)cccc32)c1	MrgX1 ag 27.7
NC(=O)c1ncn([C@@H]2O[C@H](CO)[C@@H](O)[C@H]2O)c1O	MrgX1 antag -9
O=C(On1c(-c2ccccc2)nc2ccccc2c1=O)c1ccco1	RGS4 act -8.1
CC1=C(C#N)c2nc(N)c(C#N)c(C)c2/C1=C\c1ccc(C)cc1	MrgX1 antag -5.9
COc1ccc(CCCC(=O)NCCc2ccccc2)c(C)c1	none
CCCCC[C@H](O)/C=C/[C@H]1CCC(=O)[C@@H]1CCCCCCC(=O)N1CCCCC1CO (some centres not stated)	RGS4 act -8.47, MrgX1 ag 48.3
Cc1nc([N+](=O)[O-])c(C(=O)O)n1C	none
CC(C)(C)c1ccc(C(=O)NC(=S)NNC(=O)COc2ccccc2)cc1	RGS4 act -7.5, MrgX1 ag 45
Cc1c(CCC(=O)NCCCn2ccnc2)c(=O)oc2cc3occ(C(C)(C)C)c3cc12	RGS4 act -7.3
COc1cc(C(=O)Nc2nnc(SC)s2)c([N+](=O)[O-])cc1OC	none
Cn1c(Cn2cnc([N+](=O)[O-])n2)nnc1SCC(=O)Nc1ccc(Br)cc1	none
Fc1ccccc1/C=N/Nc1nc(-c2ccccn2)nc2ccccc12	none
Cc1nn(-c2ccccc2)c(C)c1/C=N/NC(=O)c1cccs1	MrgX1 antag -7.1
Cc1ccc(NC(=S)NCC2CCCO2)c(OC(F)F)c1 (configuration not stated)	none
Cc1ccc(C(=O)O)cc1-c1ccc(C=C2C(=O)c3ccccc3C2=O)o1	MrgX1 ag 41.5
Cc1ccc(NS(=O)(=O)c2ccc(C(=O)NCC(c3ccco3)N(C)C)cc2)cc1 (configuration not stated)	MrgX1 antag -4.9
CC1C/C(=C\c2ccccc2[N+](=O)[O-])c2nc3ccccc3c(C(=O)O)c2C1 (configuration not stated)	none
COc1ccccc1N1C(=N)S/C(=C\c2ccc(-c3ccccc3C(=O)O)o2)C1=O	MrgX1 PAM 11.3
On1c2c(c3c4nonc4ccc31)CCCC2	MrgX1 ag 26.7
Cc1ccc(F)cc1NC(=O)COC(=O)COc1ccc(C#N)cc1	none
CCNC(=O)NC1(C(=O)N2CCC(Cc3ccccc3)CC2)CCCCC1	none
CC(C)N1CCc2c(sc(NC(=O)c3nc4ccccc4s3)c2C(N)=O)C1	none
COc1cccc(CNC(=O)C2CC(=O)N(C3CCCCC3)C2)c1 (configuration not stated)	none
COc1ccc(CNS(=O)(=O)c2ccc3c(c2)NC(=O)C(C)S3)cc1 (configuration not stated)	none
CC(=O)Nc1ccc(CN2CCCCCCC2)cc1	none
Cc1ccc(C)c(S(=O)(=O)N2CCCC2CNC(=O)C(=O)NCC2CCCO2)c1 (configuration not stated)	none
O=C1NC(=S)S/C1=C\c1coc2ccccc2c1=O	MrgX1 PAM 7.61
COc1cc(NC(=O)CN(C)C2CCCCC2)c(C)cc1[N+](=O)[O-]	MrgX1 antag -5.2
CC1=CC(=O)C(C(C)C)=C/C1=N\OC(=O)c1cccc2nc(C)oc12	MrgX1 antag -5
CCOc1cc(/C=C2\C(=N)N3N=C(C)SC3=NC2=O)ccc1OCCOc1cccc(OC)c1	none
